ChEMBL document CHEMBL5376028, “Discovery of dual-action phenolic 4-arylidene-isoquinolinones with antioxidant and α-glucosidase inhibition activities” (RSC Med Chem, 2024)
Active and inactive are the calls of the source. The calls are words filed in the database; no cut-off is given here.

What was measured:
[1] = tested on: Brain; assay: Antioxidant activity in Wistar rat brain homogenate assessed as inhibition of FeSO4-induced lipid peroxidation by measuring TBARS scavenging activity at 100 uM preincubated with compound for 30 mins followed by FeSO4 addition and measured after 1 hrs by absorbance based microplate reader relative to control; assay type: functional, tissue-based; design: scale not given: the % may be the effect or the level left; settings: time 90.0 min
Outline: (§1)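 Whole brains of adult male Wistar rats (200–250 g) were homogenized 1/10 in PBS pH 7.4 and spun at 800 rcf. The supernatant was adjusted to 2.666 mg protein/mL and preincubated with EDTA and compound in DMSO for 30 min at 37 °C. FeSO₄ (final 10 μM) was added for 1 h at 37 °C. TBA/TCA reagent was added, then heating at 80 °C, and A540 was read against a TMP standard curve. Inhibition % was calculated versus the DMSO control; α-tocopherol served as the standard. IC₅₀ came from linear regression, mean ± SEM of three experiments.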

[2] = Antioxidant activity assessed as DPPH radical scavenging activity at 100 uM incubated for 30 mins in dark by absorbance based analysis relative to control; assay type: functional
Outline: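 The compound in DMSO was mixed with DPPH in EtOH (final 100 μM). It was incubated 30 min at 37 °C with stirring in the dark, and absorbance was read at 515 nm. Scavenging % = (C − E) × 100/C against the DPPH control.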

[3] = tested on: Brain; assay: Antioxidant activity in Wistar rat brain homogenate assessed as inhibition of FeSO4-induced lipid peroxidation preincubated with compound for 30 mins followed by FeSO4 addition and measured after 1 hrs by TBARS assay; assay type: functional, tissue-based; settings: Rattus norvegicus, Wistar, Brain; outline: as §1
[4] = biological target: Alpha-glucosidase (Saccharomyces cerevisiae S288c, UniProt P53341+P38158+P07265); assay: Inhibition of Saccharomyces cerevisiae alpha-glucosidase using p-nitrophenyl-alpha-D-glucopyranoside as substrate pre-incubated for 10 mins followed by substrate addition and measured after 15 mins by absorbance based analysis; assay type: protein assay
[5] = tested on: Mus musculus; assay: Anti-hyperglycemic activity in CDI mouse assessed as reduction in glucose AUC at 50 mg/kg measured for 7 hrs by oral glucose tolerance test; assay type: functional, organism-based
[6] = tested on: Mus musculus; assay: Anti-hyperglycemic activity in CDI mouse assessed as reduction in blood glucose level at 100 mg/kg preadministered with compound for 30 mins followed by sucrose administration and measured upto 3 hrs by oral sucrose tolerance test relative to control; assay type: functional; design: scale not given: the % may be the effect or the level left; settings: time < 3.5 hrs
Outline: (§2)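 Sucrose 3 g kg⁻¹ given orally 30 min later. Caudal vein blood glucose measured by glucometer at 0, 0.5, 1, 1.5, 2 and 3 h; % variation of glycemia calculated relative to the 0 h level.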

[7] = tested on: COS-7; assay: Cytotoxicity against African green monkey COS-7 cells at 50 uM; assay type: toxicity, cell-based; settings: chlorocebus aethiops, cos-7, 50 µM
[8] = tested on: Mus musculus; assay: Anti-hyperglycemic activity in CDI mouse assessed as reduction in blood glucose level preadministered with compound for 30 mins followed by sucrose administration and measured upto 3 hrs by oral sucrose tolerance test; assay type: functional, organism-based; settings: dose 50-100 mg/kg, time <= 3.5 hrs; outline: as §2
[9] = tested on: Mus musculus; assay: Anti-hyperglycemic activity in CDI mouse assessed as reduction in blood glucose level at 50 mg/kg measured for 7 hrs by oral glucose tolerance test; assay type: functional, organism-based
[10] = Toxicity in CDI mouse; settings: in vivo
[11] = tested on: Mus musculus; assay: Anti-hyperglycemic activity in CDI mouse assessed as decrease in blood glucose level at 50 mg/kg preadministered with compound for 30 mins followed by sucrose administration and measured after 30 mins by oral sucrose tolerance test relative to control; assay type: functional; outline: as §2
[12] = biological target: T1, Alpha-glucosidase (Saccharomyces cerevisiae S288c) (UniProt P53341+P38158+P07265); assay: Mixed type inhibition of Saccharomyces cerevisiae alpha-glucosidase using p-nitrophenyl-alpha-D-glucopyranoside as substrate at 0.5 to 1 times of IC50 pre-incubated for 10 mins followed by substrate addition and measured after 15 mins by Lineweaver-Burk plot analysis; assay type: protein assay; settings: time 25.0 min
Outline: (§3)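 The same α-glucosidase protocol was used, with enzyme and inhibitor preincubated 10 min. Reactions were started with PNPG varied from 1 to 23.1 mM at 37 °C, quenched with […] and read at 405 nm. […] Mode was assigned from Lineweaver–Burk plots.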

[13] = tested on: Mus musculus; assay: Anti-hyperglycemic activity in CDI mouse assessed as blood glucose concentration at 50 mg/kg preadministered with compound for 30 mins followed by sucrose administration and measured after 3 hrs by oral sucrose tolerance test relative to control; assay type: functional; settings: time 3.5 hrs; outline: as §2
[14] = biological target: T1, Alpha-glucosidase (Saccharomyces cerevisiae S288c); assay: Mixed type inhibition of Saccharomyces cerevisiae alpha-glucosidase using p-nitrophenyl-alpha-D-glucopyranoside as substrate at 1 to 2 times of IC50 pre-incubated for 10 mins followed by substrate addition and measured after 15 mins by Lineweaver-Burk plot analysis; assay type: protein assay; settings: time 25.0 min; outline: as §3

## COc1cc(/C=C2/C(=O)N(Cc3ccccc3)C(C(=O)NC3CCCCC3)c3ccccc32)cc(OC)c1O (configuration not stated)
[1]
  Activity: 96.8%
[2]
  Activity: 36.2%
[3]
  IC50: 2.2 µM
[4]
  IC50: 61.3 µM

## COc1cc(/C=C2/C(=O)N(c3ccc(C(C)C)cc3)C(C(=O)NC(C)(C)C)c3ccccc32)cc(OC)c1O (configuration not stated)
[1]
  Activity: 96.8%
[2]
  Activity: 37.6%
[3]
  IC50: 2.4 µM
[4]
  IC50: > 100 µM

## COc1ccc2c(c1)/C(=C\c1ccc(O)c(OC)c1)C(=O)N(c1ccc(C(C)C)cc1)C2C(=O)NC(C)(C)C (configuration not stated)
[1]
  Activity: 95.4%
[2]
  Activity: 69.2%
[3]
  IC50: 11.3 µM
[4]
  IC50: 31.5 µM

## COc1cc(/C=C2/C(=O)N(c3ccccc3)C(C(=O)NC3CCCCC3)c3ccccc32)ccc1O (configuration not stated)
[1]
  Activity: 95.5%
[2]
  Activity: 66.8%
[3]
  IC50: 19.2 µM
[4]
  IC50: 50.5 µM

## COc1cc(/C=C2/C(=O)N(c3ccc(O)cc3)C(C(=O)NC3CCCCC3)c3ccccc32)ccc1O (configuration not stated)
[1]
  Activity: 96.4%
[2]
  Activity: 72.2%
[3]
  IC50: 22.7 µM
[4]
  IC50: 92.8 µM

## COc1cc(/C=C2/C(=O)N(c3ccc(C)cc3)C(C(=O)NC3CCCCC3)c3ccccc32)ccc1O (configuration not stated)
[5]
  Activity: inactive
[6]
  Activity: 41%
[1]
  Activity: 70.7%
[7]
  Activity: Non-Toxic
[2]
  Activity: 72.7%
[8]
  Activity: Dose-Dependent Effect
[9]
  Activity: inactive
[10]
  Activity: Non-Toxic
[11]; time 60.0 min
  Activity: Active
[12]
  inhibition: Active
[13]
  Activity: 20%
[4]
  IC50: 30.2 µM

## CC(C)c1ccc(N2C(=O)/C(=C/c3ccccc3)c3ccccc3C2C(=O)NC(C)(C)C)cc1 (configuration not stated)
[1]
  Activity: 6.1%
[2]
  Activity: 0%
[4]
  IC50: 50.6 µM

## VITAMIN E
[1]
  Activity: 79.1%
[2]
  Activity: 87.4%

## COc1cc(/C=C2/C(=O)N(c3ccccc3)C(C(=O)NC3CCCCC3)c3ccccc32)cc(OC)c1O (configuration not stated)
[1]
  Activity: 97.8%
[2]
  Activity: 40.6%
[3]
  IC50: 4.8 µM
[4]
  IC50: 60.1 µM

## COc1cc(/C=C2/C(=O)N(c3ccc(C(C)C)cc3)C(C(=O)NC3CCCCC3)c3ccccc32)ccc1O (configuration not stated)
[1]
  Activity: 95.7%
[2]
  Activity: 68%
[14]
  inhibition: Active
[11]; time 60 min, 1 h
  Activity: 17%
[3]
  IC50: 17.2 µM
[4]
  IC50: 14.8 µM
